The values that follow come from publication PMC7035113 (Nature, 2020).

Square brackets hold non-standard residues; d marks the D form. Ends that are not written are not given here. Peptide text beside a SMILES is read from it. pT = C[C@@H](OP(=O)(O)O)[C@H](N)C(=O)O

In this assay the target is T1, SA2-SCC1 (Homo sapiens, UniProt O60216+Q8N3U4).
T1 sequence (Q8N3U4 80-1060): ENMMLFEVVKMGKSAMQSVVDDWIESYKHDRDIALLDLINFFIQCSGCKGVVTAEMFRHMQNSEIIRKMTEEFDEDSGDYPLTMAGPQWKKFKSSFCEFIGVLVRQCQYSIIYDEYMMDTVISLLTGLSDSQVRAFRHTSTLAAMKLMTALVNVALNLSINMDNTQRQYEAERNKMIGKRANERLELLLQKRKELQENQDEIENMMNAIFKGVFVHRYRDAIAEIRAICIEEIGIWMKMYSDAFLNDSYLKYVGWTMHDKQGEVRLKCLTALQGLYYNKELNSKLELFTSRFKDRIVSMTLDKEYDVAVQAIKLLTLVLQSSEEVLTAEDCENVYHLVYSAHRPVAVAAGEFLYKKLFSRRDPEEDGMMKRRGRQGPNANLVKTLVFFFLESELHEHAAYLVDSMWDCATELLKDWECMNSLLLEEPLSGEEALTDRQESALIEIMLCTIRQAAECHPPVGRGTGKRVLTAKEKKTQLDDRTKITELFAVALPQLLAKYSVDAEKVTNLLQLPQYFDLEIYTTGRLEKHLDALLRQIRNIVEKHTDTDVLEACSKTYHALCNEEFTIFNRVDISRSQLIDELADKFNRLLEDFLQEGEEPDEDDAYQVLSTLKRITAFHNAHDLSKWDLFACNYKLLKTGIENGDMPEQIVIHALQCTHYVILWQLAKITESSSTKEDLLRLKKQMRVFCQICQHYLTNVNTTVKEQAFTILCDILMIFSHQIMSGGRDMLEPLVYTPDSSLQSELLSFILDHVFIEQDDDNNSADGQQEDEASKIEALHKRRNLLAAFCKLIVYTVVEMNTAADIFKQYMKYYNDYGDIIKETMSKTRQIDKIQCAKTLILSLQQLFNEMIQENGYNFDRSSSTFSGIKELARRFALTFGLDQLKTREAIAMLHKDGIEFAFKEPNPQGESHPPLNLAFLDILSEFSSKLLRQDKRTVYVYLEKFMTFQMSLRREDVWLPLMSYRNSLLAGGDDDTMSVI
T1 sequence (O60216 281-420): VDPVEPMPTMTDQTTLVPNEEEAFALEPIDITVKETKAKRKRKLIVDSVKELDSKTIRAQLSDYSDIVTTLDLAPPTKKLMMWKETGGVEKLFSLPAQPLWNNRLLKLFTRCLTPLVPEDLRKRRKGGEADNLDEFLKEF
Description: Isothermal titration calorimetry. The note with it: ITC, 25°C, one site binding model. The procedure, abridged: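 Recombinant SA2-SCC1 from E. coli BL21(DE3), purified by Co2+ IMAC, MonoQ and Superdex 200. Protein and peptides were dialysed overnight at 4°C against 20 mM Tris pH 7.7, 150 mM NaCl, 0.5 mM TCEP. 50 μM SA2-SCC1 was placed in the cell and titrated with 500 μM peptide in 16 injections. Data were fitted to a one-site model; titrations were repeated three times.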
A general note: In ITC the heat of successive injections is recorded.
Take NYKIKYFGFDDLSESE [Wapl 447-462]: the “N (binding stoichiometry)” value is reported as 1.00, the TΔS is -1.20 kcal/mol, the ΔG is -5.60 kcal/mol and the ΔH was -6.81 kcal/mol.

Turning to “DVKLEFFGFEDHETGGDEGGSGSSNYKIKYFGFDDLSESED [Wapl 423-463]”, the “N (binding stoichiometry)” value is on record as 0.62, the TΔS is -0.54 kcal/mol, the ΔG is listed as -6.11 kcal/mol and the ΔH is recorded as -6.66 kcal/mol.

Take SNDAYNFNLEE [Shugoshin 331-341]: the “N (binding stoichiometry)” value turned out to be 0.83, the TΔS was -4.02 kcal/mol, the ΔG is listed as -6.64 kcal/mol and the ΔH is -10.67 kcal/mol.

Turning to `CC(C)C[C@H](NC(=O)[C@H](CC(N)=O)NC(=O)[C@H](Cc1ccccc1)NC(=O)[C@H](CC(N)=O)NC(=O)[C@H](Cc1ccc(O)cc1)NC(=O)[C@H](C)NC(=O)[C@H](CC(=O)O)NC(=O)[C@H](CC(N)=O)NC(=O)[C@@H](N)CO)C(=O)N[C@@H](CCC(=O)O)C(=O)N[C@@H](CCC(=O)O)C(=O)NCC(=O)N[C@H](C(=O)N[C@@H](Cc1c[nH]cn1)C(=O)N[C@@H](CC(C)C)C(=O)N[C@H](C(=O)N1CCC[C@H]1C(=O)N[C@@H](Cc1ccccc1)C(=O)N[C@@H](CCCNC(=N)N)C(=O)O)[C@@H](C)OP(=O)(O)O)C(C)C` [Shugoshin 331-349 (pT346), reference compound] (H-SNDAYNFNLEEGVHL[pT]PFR-OH; N-terminus and C-terminus assumed), the “N (binding stoichiometry)” value amounted to 0.89, the TΔS is -12.30 kcal/mol, the ΔG is reported as -7.69 kcal/mol and the ΔH is reported as -20.00 kcal/mol.
